From PubChem
CSN deneddyl inh – inhibitors of human CSN-mediated cullin deneddylation; inhibition, % at 12.5 µM; Purified CSN, SCF-Nedd8-OG deneddylation, fluorescence polarization; Q92905; AID 651999; actives 0.38% (n = 360,000);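 active = pattern-corrected inhibition above about 35%, with an unprinted fluorescence ratio check between 0.5 and 1.5, limit read from the data, passing the limit was not always enough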;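 also: 0% = enzyme with substrate and 100% = substrate without enzyme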
Target sequence (Q92905 whole entry, looked up, one chain of several): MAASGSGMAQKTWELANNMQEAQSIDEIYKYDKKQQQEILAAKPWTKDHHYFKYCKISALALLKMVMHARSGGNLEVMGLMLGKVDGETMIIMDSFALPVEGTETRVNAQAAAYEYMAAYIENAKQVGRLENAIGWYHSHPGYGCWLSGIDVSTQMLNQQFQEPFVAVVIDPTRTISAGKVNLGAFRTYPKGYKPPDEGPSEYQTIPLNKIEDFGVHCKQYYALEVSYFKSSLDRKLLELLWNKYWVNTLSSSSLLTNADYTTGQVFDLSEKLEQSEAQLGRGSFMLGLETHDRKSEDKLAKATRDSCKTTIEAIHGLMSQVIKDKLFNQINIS
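Assay system: purified human Csn5 enzyme expressed in HEK293T cells; Input: 0.24 nM Csn5 enzyme, final concentration; Reagent: 10 nM SCFSkp2-Nedd8OG; Compound dosing: 12.5 µM single point; Times: reaction 90 min, room temperature; Technique: fluorescence polarization readout.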
ATG4B inhibitor – blocks human ATG4B protease cleavage of LC3 substrate | Q9Y4P1 | ATG4B cleavage of LC3-PLA2, NBD-HPC fluorescence, 1 h | inhibition, % at 8.33 µM | actives 0.51% (n = 340,000); in the data active = inhibition above about 40%
HNF4A DNA FP – change in binding of human HNF4 alpha to DNA; P41235; HNF4a-FITC DNA binding, fluorescence polarization, 1 h; activity change, % at 10 µM; actives 0.3% (n = 360,000); AID 1224865; in the data active = activity change above about 30%, passing the limit was not always enough
SENP1 inh – inhibitors of human SENP1 SUMO protease catalytic domain; recombinant SENP1 catalytic domain, CyPet-SUMO1-YPet FRET cleavage; inhibition, % at 10 µM; Q9P0U3; actives 0.21% (n = 360,000);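 active = inhibition at least 30% at 10 µM, raw YFP signal under a set limit, fluorescence ratio 0.5 to 1.5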;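 also: 0% = enzyme with DMSO and 100% = no enzyme wells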
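Assay system – human recombinant His6-tagged SENP1 catalytic domain enzyme · Input – SENP1 enzyme, 20 pM final · Buffer or medium – Tris pH 8 buffer plus EDTA, NaCl, BME, BSA, NP40, catalase · Schedule – 50 min reaction at room temperature · Technique – FRET read of cyan and yellow fluorescence · Control set – no-enzyme wells low, DMSO-plus-enzyme wells high control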
TPT1 inhibitor – blocks Candida albicans tRNA 2'-phosphotransferase. recombinant caTPT1, FP RNA substrate dephosphorylation. inhibition, % at 5 µM. actives 0.81% (n = 300,000);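 active = inhibition above the mean of all tested compounds plus 3 SD, set per screening campaign, cut at about 24% in these data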;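 also: plate controls were DMSO alone for no effect and ferristatin control at 100 nM for full effect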
Rpn11 block – inhibitors of human proteasome Rpn11; inhibition, % at 20 µM; actives 0.59% (n = 360,000); AID 588493; human 26S proteasome, Ub4-pepOG fluorescence polarization; 20S core pre-blocked with epoxomicin;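 active = inhibition at 20 µM, scaled to each plate's controls, above about 33%, limit read from the data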
TPT1 inh confirm – confirmation of Candida albicans TPT1 inhibitors; shares compounds with TPT1 inhibitor; recombinant caTPT1, fluorescence polarization, RNase T1 coupled; inhibition, % at 5 µM; actives 74% (n = 2,400);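 active = inhibition above the primary screen limit, the mean inhibition of all tested compounds plus 3 SD, cut at about 25% in these data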
RNase T1 inh – RNase T1 inhibition in TPT1 counter-screen; shares compounds with TPT1 inhibitor; RNase T1 cleavage, fluorescence polarization, 1536-well; inhibition, % at 5 µM; actives 83% (n = 2,400);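 active = inhibition above the solvent-only control well mean plus 3 SD, limit set per screening run, cut at about 23% in these data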;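 also: plate controls were DMSO wells with enzyme for no effect and wells without RNase T1 for full effect; inhibitors block cleavage so intact labeled substrate keeps polarization high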
Target sequence (P00651 whole entry, looked up): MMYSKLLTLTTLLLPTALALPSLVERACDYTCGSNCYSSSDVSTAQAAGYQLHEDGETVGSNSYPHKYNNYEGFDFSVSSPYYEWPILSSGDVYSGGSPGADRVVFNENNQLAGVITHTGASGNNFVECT
An asterisk follows results filed as active; x = no result shown; + = active, no number. An excerpt weighted towards active compounds, which were near 2% of everything screened.

SMILES	CSN deneddyl inh	ATG4B inhibitor	HNF4A DNA FP	SENP1 inh	TPT1 inhibitor	Rpn11 block	TPT1 inh confirm	RNase T1 inh
O=C(NCc1ccc(F)cc1)C1CCCN1S(=O)(=O)c1ccc(F)cc1 (stereo not given)	-3	x	1	2	x	-4	x	x
COC(=O)Cc1cc(C)cc2c(=O)cc(-c3ccoc3)oc12	12	6	91	-33	34*	x	53*	66*
CCOc1cccc2c1OC(c1cc(OC)c(OC)c(OC)c1)N1N=C(c3ccc(C)o3)CC21 (stereo not given)	22	14	129	-25	115*	x	10	15
O=C1c2cccc3c(N4CCCCC4)ccc(c23)C(=O)N1c1ccccc1O	-70	1	-7	-36	72*	x	39*	50*
O=C(NN1C(=O)C2C3C=CC(C3)C2C1=O)c1ccccc1 (stereo not given)	-5	0	-2	3	4	-1	x	x
CCCCN(C)C1=CC2=CC(=C(C#N)C#N)CCC2CC1 (stereo not given)	-75	-75	-98	-23	3	x	x	x
Cc1ccsc1/C=C1/SC(=O)N(CC(=O)N2CCOCC2)C1=O	2	-2	-2	1	70*	1	6	9
COc1ccccc1/C=N/NC(=O)c1cccc(OC(F)(F)C(F)F)c1	2	-7	-2	1	2	0	x	x
O=C(N/N=C/c1ccc(OC(=O)c2cccc(F)c2)cc1)c1cccnc1	41*	1	-3	3	0	18	x	x
CCCC1=[N+](CC(=O)c2ccccc2)CCn2cccc21	-8	1	-3	24	86*	7	8	14
COc1ccccc1CNc1nc(-c2cc(C)n(C)c2C)cs1	-3	9	18	4	x	9	x	x
COC(=O)CN1C(=O)S/C(=C/c2ccc(N3CCCCC3)o2)C1=O	-68	-15	-38	-22	181*	x	191*	170*
CC(CN1CCN(C/C=C/c2ccccc2)CC1)c1ccccc1 (stereo not given)	5	-1	2	-1	0	-3	x	x
O=C(c1cccc(S(=O)(=O)N2CCc3ccccc32)c1)N1CCN(c2ccccn2)CC1	-1	-10	3	3	-3	0	x	x
Nc1c(C(=O)c2ccccc2)sc2snc(SCC(=O)c3ccccc3)c12	4	2	16	21	102*	38	71*	77*
Cc1ccc(/C=N/N2CCN(c3ccccn3)CC2)cc1	4	16	-1	4	-2	-1	x	x
COc1ccc(NC(=O)/C(C#N)=C\c2ccc(N3CCOCC3)o2)cc1	14	-12	217	-26	+	x	198*	177*
COc1ccc(OC)c(/C=C2\Oc3cc(OCC(=O)N4CCC[C@H]4C(=O)O)ccc3C2=O)c1	7	-43	1	-54	16	5	x	x
COc1ccc(CNC(=O)C2CCN(S(=O)(=O)c3ccc4nc5c(c(C(=O)O)c4c3)CC(C)CC5)CC2)cc1 (stereo not given)	5	3	7	-7	1	14	x	x
CC(=O)c1ccc(S(=O)(=O)N(C)CCCC(=O)N2CCN(c3ncccn3)CC2)cc1	0	-14	0	1	x	0	x	x
O=c1[nH]c2ccccc2nc1/C=C(\O)c1cccs1	10	1	104	-28	71*	17	117*	114*
Cc1ccc(CN2CC(N3CCCC3)CS2(=O)=O)cc1 (stereo not given)	-2	x	0	3	x	6	x	x
Oc1c(C=Nc2ccccc2)sc2ccccc12	16	2	37*	-31	100*	x	127*	130*
COc1ccc(N2CCN(C(=O)c3ccc4c(c3)NC(=O)C(CSCc3ccc(C)cc3)N4)CC2)cc1 (stereo not given)	x	x	x	x	92*	x	22	34*
